Data set [1] can be described thus: melting temperature; fluorescence melt of hairpins on a sequencing array, two-state fit, raised by 9.35 °C to match UV melts. To be noted: sodium 0.088 M. In outline:
(§1)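 Melting temperature and folding enthalpy were obtained by bootstrapped two-state fitting. Fits used Cy3 fluorescence of library hairpins with annealed Cy3 and quencher oligos on a sequenced MiSeq flow cell, imaged in 50 mM Na-HEPES pH 8.0, 25 mM NaCl in 2.5 °C steps up to 60 °C and normalised to pre-quench Cy3 and control constructs. Four replicates were combined by inverse-variance weighting, and fitted temperatures were raised by 9.35 °C to match UV melts.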

The nature of data set [2]: folding enthalpy; higher = less favourable; fluorescence melt of hairpins on a sequencing array, two-state fit. The note with it: sodium 0.088 M. An outline of the steps:
as §1

Among the data in the array DNA melting data of Ke et al. (doi:10.1101/2024.01.08.574731) are Tm and folding enthalpy values, retold here.

For GGTTAAGCGAAAGCTACC (((..(((....)))))), in data set [1], the Tm worked out at 39.4 °C. Also, the folding enthalpy in data set [2] is -18.2 kcal/mol.
For the sequence GGTTAAGGAAACTTGACC (((.(((....))).))), in data set [1], the Tm is 40.3 °C. Besides, the folding enthalpy in data set [2] is -30.1 kcal/mol.
In the same order, the values of GGTTACCGAAAGGTGACC (((.(((....))).))) are 58.8 °C and -41.4 kcal/mol.
For GGTTACGAAAGTACCACC ((((((....)))..))) the same measures were 36.6 °C and -14.4 kcal/mol.
In the same order, the values of GGTTACGAAAGTACGACC ((((((....)))..))) are 31.4 °C and -14.9 kcal/mol.
Regarding GGTTACGAAAGTAGACC ((((((....))).))), the Tm in data set [1] was found to be 41.4 °C. In data set [2], the folding enthalpy was -25.3 kcal/mol.
In the same order, the values of GGTTACGAAAGTATACC ((((((....))).))) are 43.1 °C and -23.8 kcal/mol.
In the same order, the values of GGTTACGGAAACGCAACC ((((.((....)).)))) are 46.6 °C and -32.7 kcal/mol.
In the same order, the values of GGTTAGCGAAAGCTACC (((.(((....)))))) are 53.3 °C and -17.2 kcal/mol.
For GGTTAGCGAAAGCTGACC (((.(((....))).))), the Tm in data set [1] is 58.4 °C. For the same sequence, the folding enthalpy in data set [2] was -36.4 kcal/mol.
In the same order, the values of GGTTATCCGAAAGGAACC (((..(((....)))))) are 30.2 °C and -15.2 kcal/mol.
In the same order, the values of GGTTATGCGAAAGCAACC (((..(((....)))))) are 38.3 °C and -15.1 kcal/mol.
For GGTTATGGAAACATGACC (((.(((....))).))) the same measures were 45.4 °C and -33.2 kcal/mol.
In the case of GGTTCACGAAAGTGACC (((.(((....)))))), the Tm in data set [1] came to 59 °C. Moreover, in data set [2], the folding enthalpy was -15.5 kcal/mol.
In the same order, the values of GGTTCCGAAAGGAACACC ((((((....)))..))) are 51.9 °C and -8.81 kcal/mol.
On to GGTTCCGAAAGGACACC ((((((....))).))), for which, in data set [1], the Tm was found to be 48 °C. In addition, in data set [2], the folding enthalpy is -24.5 kcal/mol.
On to GGTTCCGAAAGGATGACC ((((((....)))..))), for which the Tm in data set [1] is 38.2 °C. Also, the folding enthalpy in data set [2] is -18.5 kcal/mol.
For GGTTCGAAAGAACC (((((....))))) the same measures were 64.8 °C and -28.2 kcal/mol.
For GGTTCGCGAAAGCGCACC (((.(((....))).))) the same measures were 55.4 °C and -29.5 kcal/mol.
For GGTTCTCGAAAGAGACC (((.(((....)))))) the same measures were 49.7 °C and -20.9 kcal/mol.
Consider GGTTCTCGAAAGAGCACC (((.(((....))).))), for which the Tm in data set [1] came to 45.9 °C. For the same sequence, the folding enthalpy in data set [2] was -31.1 kcal/mol.
For the sequence GGTTGACGAAAGTCACC (((.(((....)))))), in data set [1], the Tm amounted to 53.5 °C. For the same sequence, in data set [2], the folding enthalpy is -19.8 kcal/mol.
In the same order, the values of GGTTGACGAAAGTCGACC (((.(((....))).))) are 63 °C and -46.8 kcal/mol.
Regarding GGTTGAGGAAACTCAATC (.(((((....))))).), in data set [1], the Tm stood at 43.4 °C. Moreover, in data set [2], the folding enthalpy was -28.3 kcal/mol.
As to GGTTGTGCGAAAGCAACC (((..(((....)))))), the Tm in data set [1] came out at 42.8 °C. Moreover, the folding enthalpy in data set [2] is -19.1 kcal/mol.
For GGTTGTGGAAACACAACC (((((((....))))))) the same measures were 66.3 °C and -42 kcal/mol.
For GGTTGTGGAAACACAATC (.(((((....))))).), the Tm in data set [1] came out at 47.9 °C. The folding enthalpy in data set [2] is -29.7 kcal/mol.
For GGTTGTGGAAACGCAATC (.(((.(....).))).) the same measures were 35.7 °C and -20.6 kcal/mol.
For GGTTTAACGAAAGTTACC (((..(((....)))))) the same measures were 29.6 °C and -14.6 kcal/mol.
For GGTTTAGCGAAAGCTACC (((..(((....)))))) the same measures were 32 °C and -12.1 kcal/mol.
Regarding GGTTTAGGAAACCAAACC (((((.(....).))))), the Tm in data set [1] came out at 37 °C. In addition, the folding enthalpy in data set [2] was -22.9 kcal/mol.
For GGTTTCACGAAAGTGACC (((..(((....)))))) the same measures were 29.2 °C and -12.3 kcal/mol.
Take GGTTTCCGAAAGGAGACC (((.(((....))).))): the Tm in data set [1] was 54.4 °C. In addition, in data set [2], the folding enthalpy is -51 kcal/mol.
For GGTTTCGAAAGAAACACC ((((((....)))..))), in data set [1], the Tm was 45.7 °C. Besides, in data set [2], the folding enthalpy is -11.3 kcal/mol.
In the same order, the values of GGTTTCGAAAGAAAGACC ((((((....)))..))) are 30.1 °C and -14.4 kcal/mol.
For GGTTTCGAAAGAACAACC ((((((....)))..))) the same measures were 30.4 °C and -13 kcal/mol.
For GGTTTCGCGAAAGCGACC (((..(((....)))))) the same measures were 32.1 °C and -8.08 kcal/mol.
With GGTTTCGGAAACGAGATC (.(.(((....))).).), the Tm in data set [1] worked out at 27.7 °C. In addition, the folding enthalpy in data set [2] is -11.6 kcal/mol.
As to GGTTTCGGAAACGGAATC (.((.((....)).)).), in data set [1], the Tm is 33.4 °C. Besides, the folding enthalpy in data set [2] is -20.8 kcal/mol.
In the same order, the values of GGTTTCTCGAAAGAGACC (((..(((....)))))) are 32.6 °C and -18.8 kcal/mol.
For the sequence GGTTTGGGAAACTAAACC (((((.(....).))))), the Tm in data set [1] was found to be 44.7 °C. The folding enthalpy in data set [2] was -33 kcal/mol.
For GGTTTGTCGAAAGACACC (((..(((....)))))), the Tm in data set [1] worked out at 31.2 °C. Further, the folding enthalpy in data set [2] was -10.9 kcal/mol.
As to GGTTTTCCGAAAGGAACC (((..(((....)))))), the Tm in data set [1] is 31.1 °C. The folding enthalpy in data set [2] was -12.1 kcal/mol.
For the sequence GGTTTTGGAAACGAAATC (.(((.(....).))).), in data set [1], the Tm is 25.2 °C. Besides, the folding enthalpy in data set [2] is -12.1 kcal/mol.
In the same order, the values of GTAAAAGGAAACTTTTAC (((((((....))))))) are 46.4 °C and -37.1 kcal/mol.
For GTAAACCCGAAAGGGTAC (((..(((....)))))) the same measures were 32.8 °C and -10.1 kcal/mol.
Consider GTAAACCGAAAGGTCTAC (((.(((....))).))), for which the Tm in data set [1] came out at 35.6 °C. Besides, in data set [2], the folding enthalpy was -19.2 kcal/mol.
For GTAAACGAAAGTTGCTAC ((((((....)))..))) the same measures were 29 °C and -9.49 kcal/mol.
For GTAAACGCGAAAGCGTAC (((..(((....)))))) the same measures were 35 °C and -8.26 kcal/mol.
For GTAAAGACGAAAGTCTAC (((..(((....)))))) the same measures were 29.8 °C and -11.6 kcal/mol.
As for GTAAAGGGAAACCCTTAC ((((.((....)).)))), the Tm in data set [1] turned out to be 32.8 °C. For the same sequence, the folding enthalpy in data set [2] was -22.2 kcal/mol.
In the case of GTAAAGGGAAACCTTTGC (.(((((....))))).), in data set [1], the Tm worked out at 37.5 °C. Besides, the folding enthalpy in data set [2] was -28.4 kcal/mol.
For GTAAAGTCGAAAGACTAC (((..(((....)))))) the same measures were 31.9 °C and -11.7 kcal/mol.
In the same order, the values of GTAAATCGAAAGATGTAC (((.(((....))).))) are 34.4 °C and -23.1 kcal/mol.
For GTAAATCGAAAGATTAC (((.(((....)))))) the same measures were 33.9 °C and -14 kcal/mol.
On to GTAAATGAAAATTTAC ((((((....)))))), for which the Tm in data set [1] was 37.2 °C. The folding enthalpy in data set [2] is -26.1 kcal/mol.
For GTAAATGCGAAAGCATAC (((..(((....)))))) the same measures were 29.3 °C and -10.9 kcal/mol.
For GTAACCGAAAGGTGTAC ((((((....))).))) the same measures were 41.3 °C and -19.5 kcal/mol.
For GTAACCGAAAGGTTATAC ((((((....)))..))) the same measures were 43.7 °C and -13.4 kcal/mol.
Consider GTAACCGAAAGGTTTAC ((((((....))).))), for which the Tm in data set [1] came to 43 °C. The folding enthalpy in data set [2] was -14.2 kcal/mol.
As to GTAACGAAAGTTAC (((((....))))), in data set [1], the Tm stood at 55 °C. Also, the folding enthalpy in data set [2] is -26.1 kcal/mol.
For GTAACGCCGAAAGGCTAC (((..(((....)))))) the same measures were 27.1 °C and -6.97 kcal/mol.
For GTAACGGGAAACTGTTGC (.(((.(....).))).) the same measures were 32.9 °C and -22.8 kcal/mol.
As to GTAACTGGAAACGGTTAC (((((.(....).))))), the Tm in data set [1] stood at 44.1 °C. For the same sequence, the folding enthalpy in data set [2] was -32.6 kcal/mol.
For GTAAGAGAAATCTTAC ((((((....)))))) the same measures were 38.6 °C and -22 kcal/mol.
For GTAAGCCGAAAGGCTAC (((.(((....)))))) the same measures were 47.3 °C and -11.5 kcal/mol.
Consider GTAAGCGAAAGCTGATAC ((((((....)))..))), for which, in data set [1], the Tm was found to be 29.8 °C. Also, the folding enthalpy in data set [2] was -12.2 kcal/mol.
In the same order, the values of GTAAGCGGAAACGCTCAC ((.((((....)))).)) are 37.7 °C and -13.4 kcal/mol.
In the same order, the values of GTAAGCTCGAAAGAGTAC (((..(((....)))))) are 27 °C and -12.2 kcal/mol.
GTAAGGTCGAAAGACTAC (((..(((....)))))): the Tm in data set [1] came out at 29.1 °C. In data set [2], the folding enthalpy is -13.1 kcal/mol.
Take GTAAGTCGAAAGACTAC (((.(((....)))))): in data set [1], the Tm came to 39.5 °C. Moreover, the folding enthalpy in data set [2] was -16.9 kcal/mol.
Regarding GTAAGTGCGAAAGCATAC (((..(((....)))))), the Tm in data set [1] was determined as 27.2 °C. Moreover, the folding enthalpy in data set [2] is -11.2 kcal/mol.
Consider GTAAGTGGAAACGCTTAC (((((.(....).))))), for which, in data set [1], the Tm is 45.4 °C. In data set [2], the folding enthalpy was -27.6 kcal/mol.
